{
  "source": "ChEMBL document CHEMBL1135138",
  "about": "“2-Aminothiazoles: a new class of agonist allosteric enhancers of A(1) adenosine receptors” (Bioorg Med Chem Lett, 2002)",
  "key": {"Adenosine receptor A1": {"molecular_target": "T1, Adenosine receptor A1 (Homo sapiens, UniProt P30542)", "T1 sequence (P30542 whole entry)": "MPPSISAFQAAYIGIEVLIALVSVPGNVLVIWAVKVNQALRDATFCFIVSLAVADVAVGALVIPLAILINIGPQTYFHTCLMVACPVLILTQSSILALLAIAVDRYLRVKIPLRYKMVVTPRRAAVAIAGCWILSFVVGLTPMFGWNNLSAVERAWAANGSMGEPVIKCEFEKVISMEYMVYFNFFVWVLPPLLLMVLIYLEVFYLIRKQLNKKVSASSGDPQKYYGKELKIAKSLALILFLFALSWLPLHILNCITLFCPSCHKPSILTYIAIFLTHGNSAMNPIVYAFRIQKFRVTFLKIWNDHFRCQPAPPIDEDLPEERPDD", "assay": "Effective concentration against Adenosine A1 receptor"}, "[1]": {"molecular_target": "T2, Adenosine receptor A1 (Homo sapiens) (UniProt P30542)", "T2 sequence (whole entry)": "T1 sequence (P30542 whole entry)", "assay": "AE activity is the ratio of specific binding at the end of dissociation to specific binding at the end of 120 min of equilibration at 50 uM concentration to Adenosine A1 receptor", "method_in_brief": "(§1)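 Test agent from DMSO stock was added for 5 min. Dissociation was started with 8-CPT plus GTPγS and stopped after 10 min by glass-fibre filtration. Nonspecific binding (8-CPT/GTPγS, no agent) was subtracted. % = specific binding after dissociation ÷ after equilibration. Means of 2–3 experiments ±SEM.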"}, "[2]": {"molecular_target": "T2, Adenosine receptor A1 (Homo sapiens)", "assay": "AE activity is the ratio of specific binding at the end of dissociation to specific binding at the end of 120 min of equilibration at 50 uM concentration to Adenosine A1 receptor; not significantly active", "method_in_brief": "as §1"}, "[3]": {"molecular_target": "T2, Adenosine receptor A1 (Homo sapiens)", "assay": "AE activity is the ratio of specific binding at the end of dissociation to specific binding at the end of 120 min of equilibration at 5 uM concentration to Adenosine A1 receptor", "method_in_brief": "as §1"}, "[4]": {"molecular_target": "T3, Adenosine receptor A3 (Homo sapiens) (UniProt P0DMS8)", "T3 sequence (whole entry)": "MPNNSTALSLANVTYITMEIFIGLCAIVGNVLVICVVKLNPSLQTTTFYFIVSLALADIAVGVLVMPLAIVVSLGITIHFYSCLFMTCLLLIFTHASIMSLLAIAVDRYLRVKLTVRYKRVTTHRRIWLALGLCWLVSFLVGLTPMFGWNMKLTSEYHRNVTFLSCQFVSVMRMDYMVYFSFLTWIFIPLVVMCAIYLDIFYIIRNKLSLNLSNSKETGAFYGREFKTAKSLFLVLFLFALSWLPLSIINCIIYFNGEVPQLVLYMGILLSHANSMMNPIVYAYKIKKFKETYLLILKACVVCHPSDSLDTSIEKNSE", "assay": "Percent allosteric enhancer (AE) activity from ratio of specific binding to Adenosine A3 receptor at end of dissociation to that of 120 min of equilibration"}, "[5]": {"molecular_target": "Adenosine receptor A2a (Homo sapiens) (UniProt P29274)", "sequence (P29274 whole entry)": "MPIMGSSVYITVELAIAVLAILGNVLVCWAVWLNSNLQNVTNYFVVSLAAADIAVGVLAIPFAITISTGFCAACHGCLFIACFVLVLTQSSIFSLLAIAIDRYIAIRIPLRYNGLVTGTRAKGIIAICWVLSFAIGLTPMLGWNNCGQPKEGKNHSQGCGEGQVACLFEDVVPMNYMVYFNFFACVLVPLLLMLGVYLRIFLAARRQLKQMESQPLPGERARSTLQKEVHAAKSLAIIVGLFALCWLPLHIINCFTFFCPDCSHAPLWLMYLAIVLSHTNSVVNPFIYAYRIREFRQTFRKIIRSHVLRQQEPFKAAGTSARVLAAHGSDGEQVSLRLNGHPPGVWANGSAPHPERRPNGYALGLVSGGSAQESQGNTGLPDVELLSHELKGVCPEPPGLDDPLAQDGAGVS", "assay": "Percent allosteric enhancer (AE) activity from ratio of specific binding to Adenosine A2A receptor at end of dissociation to that of 120 min of equilibration"}, "[6]": {"molecular_target": "T2, Adenosine receptor A1 (Homo sapiens)", "assay": "AE activity is the ratio of specific binding at the end of dissociation to specific binding at the end of 120 min of equilibration at 5 uM concentration to Adenosine A1 receptor; not significantly active", "method_in_brief": "as §1"}},
  "note": "Activity calls are given as the source filed them. The rule behind the calls is not given here.",
  "data": [
    {"smiles": "Nc1nc2c(s1)Cc1ccccc1-2", "values": [
      {"measurement": "EC50", "setting": "Adenosine receptor A1", "result": 38, "unit": "µM"},
      {"measurement": "AE activity", "setting": "[1]", "result": 91, "unit": "%"}
    ]},
    {"smiles": "Nc1nc2c(s1)CCCCC2", "values": [
      {"measurement": "AE activity", "setting": "[2]", "result": "inactive"}
    ]},
    {"smiles": "Nc1nc2c(s1)CCc1cc(OC(=O)c3ccccc3)ccc1-2", "values": [
      {"measurement": "AE activity", "setting": "[3]", "result": 54, "unit": "%"}
    ]},
    {"smiles": "Nc1nc2c(s1)-c1ccccc1C2", "values": [
      {"measurement": "AE activity", "setting": "[2]", "result": "inactive"}
    ]},
    {"smiles": "Cc1ccc2c(c1)-c1nc(N)sc1C2", "values": [
      {"measurement": "EC50", "setting": "Adenosine receptor A1", "result": 4.2, "unit": "µM"},
      {"measurement": "AE activity", "setting": "[1]", "result": 72, "unit": "%"}
    ]},
    {"smiles": "Nc1nc2c(s1)-c1ccccc1CC2", "values": [
      {"measurement": "AE activity", "setting": "[2]", "result": "inactive"}
    ]},
    {"smiles": "CCCCCOc1ccc2c(c1)CCc1sc(N)nc1-2", "values": [
      {"measurement": "AE activity", "setting": "[3]", "result": 41, "unit": "%"}
    ]},
    {"smiles": "COc1cc2c(cc1OC)-c1nc(N)sc1C2", "values": [
      {"measurement": "AE activity", "setting": "[4]", "result": 29, "unit": "%"},
      {"measurement": "AE activity", "setting": "[5]", "result": 36, "unit": "%"},
      {"measurement": "AE activity", "setting": "[1]", "result": 78, "unit": "%"}
    ]},
    {"smiles": "COc1cc2c(c(OC)c1OC)Cc1sc(N)nc1-2", "values": [
      {"measurement": "AE activity", "setting": "[3]", "result": 60, "unit": "%"},
      {"measurement": "EC50", "setting": "Adenosine receptor A1", "result": 17, "unit": "µM"}
    ]},
    {"smiles": "CC(=O)Oc1cccc2c1Cc1sc(N)nc1-2", "values": [
      {"measurement": "AE activity", "setting": "[3]", "result": 74, "unit": "%"},
      {"measurement": "AE activity", "setting": "[4]", "result": 22, "unit": "%"},
      {"measurement": "AE activity", "setting": "[5]", "result": 19, "unit": "%"}
    ]},
    {"smiles": "CC(=O)Oc1ccc2c(c1)CCc1sc(N)nc1-2", "values": [
      {"measurement": "AE activity", "setting": "[4]", "result": 30, "unit": "%"},
      {"measurement": "AE activity", "setting": "[5]", "result": 24, "unit": "%"},
      {"measurement": "AE activity", "setting": "[1]", "result": 95, "unit": "%"}
    ]},
    {"smiles": "Nc1nc2c(s1)CCCC2", "values": [
      {"measurement": "AE activity", "setting": "[1]", "result": 19, "unit": "%"}
    ]},
    {"smiles": "CCCCCCCCOc1ccc2c(c1)CCc1sc(N)nc1-2", "values": [
      {"measurement": "AE activity", "setting": "[3]", "result": 45, "unit": "%"}
    ]},
    {"smiles": "Nc1nc2c(s1)CCc1ccccc1-2", "values": [
      {"measurement": "EC50", "setting": "Adenosine receptor A1", "result": 17, "unit": "µM"},
      {"measurement": "AE activity", "setting": "[1]", "result": 80, "unit": "%"}
    ]},
    {"smiles": "Nc1nc2c(s1)Cc1c(OC(=O)C3CCCCC3)cccc1-2", "values": [
      {"measurement": "AE activity", "setting": "[2]", "result": "inactive"}
    ]},
    {"smiles": "Nc1nc2c(s1)Cc1cc(Br)ccc1-2", "values": [
      {"measurement": "AE activity", "setting": "[2]", "result": "inactive"}
    ]},
    {"smiles": "Nc1nc2c(s1)CCCc1ccccc1-2", "values": [
      {"measurement": "AE activity", "setting": "[2]", "result": "inactive"}
    ]},
    {"smiles": "COc1ccc2c(c1)Cc1sc(N)nc1-2", "values": [
      {"measurement": "EC50", "setting": "Adenosine receptor A1", "result": 50, "unit": "µM"},
      {"measurement": "AE activity", "setting": "[1]", "result": 66, "unit": "%"}
    ]},
    {"smiles": "Cc1cccc2c1Cc1sc(N)nc1-2", "values": [
      {"measurement": "AE activity", "setting": "[1]", "result": 81, "unit": "%"}
    ]},
    {"smiles": "COc1cc2c(c(OC)c1OC)-c1nc(N)sc1C2", "values": [
      {"measurement": "AE activity", "setting": "[1]", "result": 24, "unit": "%"}
    ]},
    {"smiles": "Nc1nc2c(s1)COc1ccccc1-2", "values": [
      {"measurement": "AE activity", "setting": "[1]", "result": 62, "unit": "%"}
    ]},
    {"smiles": "Nc1nc2c(s1)Cc1c(OC(=O)C3CCCC3)cccc1-2", "values": [
      {"measurement": "EC50", "setting": "Adenosine receptor A1", "result": 4.5, "unit": "µM"},
      {"measurement": "AE activity", "setting": "[1]", "result": 85, "unit": "%"}
    ]},
    {"smiles": "COc1ccc2c(c1)CCc1sc(N)nc1-2", "values": [
      {"measurement": "AE activity", "setting": "[4]", "result": 8, "unit": "%"},
      {"measurement": "AE activity", "setting": "[5]", "result": 18, "unit": "%"},
      {"measurement": "AE activity", "setting": "[1]", "result": 78, "unit": "%"}
    ]},
    {"smiles": "Nc1nc2c(s1)CCc1cc(OC3C=CC=C3)ccc1-2", "values": [
      {"measurement": "AE activity", "setting": "[6]", "result": "inactive"}
    ]}
  ]
}
